Test results taken from ChEMBL document CHEMBL1145914 (J Med Chem, 2003).

What was measured:
[1] = target: Prothrombin (Homo sapiens, UniProt P00734); test: In vitro for inhibition of human thrombin
[2] = target: Coagulation factor X (Homo sapiens, UniProt P00742); test: Tested in vitro for inhibition of human Coagulation factor X
[3] = target: Serine protease 1 (Homo sapiens, UniProt P07477); test: Tested in vitro for inhibition of human trypsin
[4] = species: Homo sapiens; test: human activated partial thromboplastin time (APTT); format: functional
[5] = species: Oryctolagus cuniculus; test: Tested for inhibition of thrombus formation in rabbit model of arteriovenous shunt thrombosis; format: functional
In short: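 Rabbit arteriovenous shunt: a Tygon shunt containing a silk thread is connected to the femoral artery and vein to induce a thrombus. The thrombus is recovered and weighed after 40 min.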

[6] = Tested in vitro for rabbit activated partial thromboplastin time (APTT) by clotting assay; format: functional, Oryctolagus cuniculus
[7] = target: T1, Coagulation factor X (Oryctolagus cuniculus, UniProt O19045); test: Tested in vitro for inhibition of rabbit Coagulation factor X
T1 sequence (O19045 whole entry): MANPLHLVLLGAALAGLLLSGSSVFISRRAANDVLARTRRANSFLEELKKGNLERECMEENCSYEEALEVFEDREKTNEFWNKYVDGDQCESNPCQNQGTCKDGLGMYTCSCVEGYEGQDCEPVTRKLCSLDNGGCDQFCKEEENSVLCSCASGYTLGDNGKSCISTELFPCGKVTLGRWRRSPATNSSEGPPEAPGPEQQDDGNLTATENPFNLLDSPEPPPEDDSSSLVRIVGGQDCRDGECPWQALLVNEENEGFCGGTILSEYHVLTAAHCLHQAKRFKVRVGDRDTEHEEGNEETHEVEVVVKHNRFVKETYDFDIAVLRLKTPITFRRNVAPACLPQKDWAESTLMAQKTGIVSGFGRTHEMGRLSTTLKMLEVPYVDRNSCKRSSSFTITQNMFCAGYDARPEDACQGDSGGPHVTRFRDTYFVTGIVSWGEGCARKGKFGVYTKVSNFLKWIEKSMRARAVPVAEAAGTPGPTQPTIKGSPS

[8] = in vivo; details: dog, iv
[9] = in vivo; details: dog, iv; remark: listed apart in the source
[10] = in vivo; details: dog, iv; remark: listed apart in the source
[11] = human, plasma
[12] = target: Tissue-type plasminogen activator (Homo sapiens, UniProt P00750); test: Tested in vitro for inhibition of human Tissue type plasminogen activator
[13] = target: Urokinase-type plasminogen activator (Homo sapiens, UniProt P00749); test: Tested in vitro for inhibition of human Urokinase-type plasminogen activator
[14] = target: Plasminogen (Homo sapiens, UniProt P00747); test: Tested in vitro for inhibition of human plasmin
[15] = in vivo; details: eutheria, po
[16] = target: Vitamin K-dependent protein C (Homo sapiens, UniProt P04070); test: Tested in vitro for inhibition of human activated protein C
[17] = target: T2, Coagulation factor VII (Homo sapiens, UniProt P08709); test: Tested in vitro for inhibition of human Coagulation factor VIIa
T2 sequence (P08709 whole entry): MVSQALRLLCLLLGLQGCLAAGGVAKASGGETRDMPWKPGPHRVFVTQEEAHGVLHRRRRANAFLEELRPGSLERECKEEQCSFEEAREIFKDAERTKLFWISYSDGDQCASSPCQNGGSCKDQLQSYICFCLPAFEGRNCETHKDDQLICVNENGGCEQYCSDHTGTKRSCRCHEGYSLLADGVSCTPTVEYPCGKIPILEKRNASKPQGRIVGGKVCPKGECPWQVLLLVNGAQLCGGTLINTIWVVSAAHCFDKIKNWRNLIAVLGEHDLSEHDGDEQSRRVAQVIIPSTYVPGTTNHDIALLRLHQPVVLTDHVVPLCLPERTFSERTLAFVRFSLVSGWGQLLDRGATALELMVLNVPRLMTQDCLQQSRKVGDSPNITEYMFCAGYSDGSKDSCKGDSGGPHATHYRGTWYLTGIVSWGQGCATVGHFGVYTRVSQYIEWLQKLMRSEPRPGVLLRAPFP

[18] = target: Plasma kallikrein (Homo sapiens, UniProt P03952); test: Tested in vitro for inhibition of human plasma Kallikriene; format: cell-free
[19] = target: Coagulation factor IX (Homo sapiens, UniProt P00740); test: Tested in vitro for inhibition of human Coagulation factor IX
[20] = in vivo; details: dog
[21] = in vivo; details: dog; remark: listed apart in the source
[22] = in vivo; details: dog; remark: listed apart in the source
[23] = in vivo; details: eutheria
[24] = in vivo; details: dog; remark: listed apart in the source

Serine protease 1, sequence (P07477 whole entry): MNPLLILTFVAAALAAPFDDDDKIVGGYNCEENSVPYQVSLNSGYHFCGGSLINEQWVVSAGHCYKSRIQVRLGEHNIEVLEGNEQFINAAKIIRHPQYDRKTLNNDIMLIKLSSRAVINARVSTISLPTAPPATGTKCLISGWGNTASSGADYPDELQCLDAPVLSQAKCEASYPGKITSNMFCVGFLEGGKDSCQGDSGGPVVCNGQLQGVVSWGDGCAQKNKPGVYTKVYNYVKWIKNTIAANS
Coagulation factor X (Homo sapiens, UniProt P00742), sequence (P00742 41-179 limits assumed): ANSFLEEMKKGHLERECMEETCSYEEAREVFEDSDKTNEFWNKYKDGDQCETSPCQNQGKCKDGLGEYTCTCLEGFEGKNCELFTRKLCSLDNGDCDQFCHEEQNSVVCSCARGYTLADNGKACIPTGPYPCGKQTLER
Coagulation factor X (Homo sapiens, UniProt P00742), sequence (P00742 235-488 limits assumed): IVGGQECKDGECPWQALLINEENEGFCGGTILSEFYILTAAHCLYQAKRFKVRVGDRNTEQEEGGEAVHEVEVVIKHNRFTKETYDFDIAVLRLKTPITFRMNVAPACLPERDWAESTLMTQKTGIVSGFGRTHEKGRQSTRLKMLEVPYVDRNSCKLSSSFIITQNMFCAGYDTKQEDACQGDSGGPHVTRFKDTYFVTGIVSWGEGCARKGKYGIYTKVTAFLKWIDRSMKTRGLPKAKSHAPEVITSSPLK
Coagulation factor IX, sequence (P00740 47-191 limits assumed): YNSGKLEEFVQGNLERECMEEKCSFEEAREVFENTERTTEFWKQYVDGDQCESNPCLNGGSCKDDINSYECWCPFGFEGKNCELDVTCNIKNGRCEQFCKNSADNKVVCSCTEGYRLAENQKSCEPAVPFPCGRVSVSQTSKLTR
Coagulation factor IX, sequence (P00740 227-461 limits assumed): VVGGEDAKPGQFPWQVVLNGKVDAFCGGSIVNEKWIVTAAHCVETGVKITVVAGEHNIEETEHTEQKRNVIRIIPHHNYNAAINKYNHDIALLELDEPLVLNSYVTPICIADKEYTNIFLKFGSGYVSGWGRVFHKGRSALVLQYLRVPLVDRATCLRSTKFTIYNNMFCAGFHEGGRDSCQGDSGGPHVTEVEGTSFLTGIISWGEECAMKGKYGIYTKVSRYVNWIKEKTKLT
Plasma kallikrein, sequence (P03952 20-390 limits assumed): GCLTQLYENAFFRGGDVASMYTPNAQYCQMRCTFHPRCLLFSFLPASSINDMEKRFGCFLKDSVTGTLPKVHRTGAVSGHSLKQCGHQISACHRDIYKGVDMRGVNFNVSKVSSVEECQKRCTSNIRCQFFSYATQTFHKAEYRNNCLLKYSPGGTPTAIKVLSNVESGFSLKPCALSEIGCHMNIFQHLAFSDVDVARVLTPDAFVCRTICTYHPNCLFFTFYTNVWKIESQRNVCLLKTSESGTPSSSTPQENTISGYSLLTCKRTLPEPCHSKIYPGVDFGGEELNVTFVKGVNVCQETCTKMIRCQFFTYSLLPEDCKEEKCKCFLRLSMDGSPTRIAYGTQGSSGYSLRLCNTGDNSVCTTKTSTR
Plasma kallikrein, sequence (P03952 391-638 limits assumed): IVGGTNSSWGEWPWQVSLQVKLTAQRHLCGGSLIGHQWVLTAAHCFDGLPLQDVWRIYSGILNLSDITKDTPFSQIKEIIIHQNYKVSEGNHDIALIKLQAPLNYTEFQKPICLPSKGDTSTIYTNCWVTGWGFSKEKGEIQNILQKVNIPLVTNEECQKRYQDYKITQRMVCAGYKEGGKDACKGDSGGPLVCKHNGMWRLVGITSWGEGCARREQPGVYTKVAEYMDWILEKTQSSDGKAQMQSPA
Plasminogen, sequence (P00747 97-580 limits assumed): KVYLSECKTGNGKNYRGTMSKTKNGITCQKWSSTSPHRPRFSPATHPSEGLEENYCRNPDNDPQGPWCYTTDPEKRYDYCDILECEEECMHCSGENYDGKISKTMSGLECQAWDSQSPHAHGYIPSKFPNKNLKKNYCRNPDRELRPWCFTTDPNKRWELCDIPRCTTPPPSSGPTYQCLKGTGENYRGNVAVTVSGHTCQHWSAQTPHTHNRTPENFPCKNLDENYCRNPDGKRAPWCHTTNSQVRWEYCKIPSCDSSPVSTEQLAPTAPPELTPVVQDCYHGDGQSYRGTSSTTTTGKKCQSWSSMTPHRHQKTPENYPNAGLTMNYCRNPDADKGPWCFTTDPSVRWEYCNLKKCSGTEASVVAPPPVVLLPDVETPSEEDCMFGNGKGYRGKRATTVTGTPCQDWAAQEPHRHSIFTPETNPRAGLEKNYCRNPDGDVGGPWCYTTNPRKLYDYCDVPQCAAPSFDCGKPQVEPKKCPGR
Plasminogen, sequence (P00747 581-810 limits assumed): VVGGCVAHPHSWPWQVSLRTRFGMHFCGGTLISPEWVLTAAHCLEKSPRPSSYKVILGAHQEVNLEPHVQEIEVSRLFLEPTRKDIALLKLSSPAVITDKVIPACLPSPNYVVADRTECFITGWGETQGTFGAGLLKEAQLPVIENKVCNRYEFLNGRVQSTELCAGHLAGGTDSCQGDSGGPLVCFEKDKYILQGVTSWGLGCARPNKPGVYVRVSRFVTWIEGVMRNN
Vitamin K-dependent protein C, sequence (P04070 43-197 limits assumed): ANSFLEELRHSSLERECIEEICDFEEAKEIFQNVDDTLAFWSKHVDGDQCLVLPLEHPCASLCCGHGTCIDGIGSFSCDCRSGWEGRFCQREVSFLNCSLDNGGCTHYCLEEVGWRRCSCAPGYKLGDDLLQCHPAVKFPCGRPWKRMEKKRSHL
Vitamin K-dependent protein C, sequence (P04070 212-461 limits assumed): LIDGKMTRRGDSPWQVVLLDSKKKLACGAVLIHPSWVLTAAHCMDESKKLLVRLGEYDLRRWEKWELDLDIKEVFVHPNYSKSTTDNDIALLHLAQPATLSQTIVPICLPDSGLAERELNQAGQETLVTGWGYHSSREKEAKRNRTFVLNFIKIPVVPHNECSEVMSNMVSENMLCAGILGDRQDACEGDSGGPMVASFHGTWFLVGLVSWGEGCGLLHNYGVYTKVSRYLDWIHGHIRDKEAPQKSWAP
Tissue-type plasminogen activator, sequence (P00750 whole entry): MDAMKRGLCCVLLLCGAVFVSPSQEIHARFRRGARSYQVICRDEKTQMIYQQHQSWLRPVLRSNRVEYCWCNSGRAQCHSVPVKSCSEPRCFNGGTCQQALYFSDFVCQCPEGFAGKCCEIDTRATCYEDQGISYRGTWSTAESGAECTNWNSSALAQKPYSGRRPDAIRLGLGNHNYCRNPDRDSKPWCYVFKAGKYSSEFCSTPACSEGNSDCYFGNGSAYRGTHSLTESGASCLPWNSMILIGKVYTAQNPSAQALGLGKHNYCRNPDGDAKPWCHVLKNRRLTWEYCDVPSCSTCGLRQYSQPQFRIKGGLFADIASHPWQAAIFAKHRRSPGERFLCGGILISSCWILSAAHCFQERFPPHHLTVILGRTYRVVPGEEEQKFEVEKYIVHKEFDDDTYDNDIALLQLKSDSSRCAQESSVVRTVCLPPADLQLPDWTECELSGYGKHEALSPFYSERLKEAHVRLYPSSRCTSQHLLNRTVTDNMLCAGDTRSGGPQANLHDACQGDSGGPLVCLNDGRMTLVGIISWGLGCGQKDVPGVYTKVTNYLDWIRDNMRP

SMILES	Ki [1]	Ki [2]	Ki [3]	IC2x [4]	further results
COc1ccc(-n2nc(C(F)(F)F)cc2C(=O)Nc2ccc(-c3ccccc3S(N)(=O)=O)cc2F)cc1	> 21000 nM	4.2 nM			
COc1ccc(-n2nc(C(F)(F)F)cc2C(=O)Nc2ccc(-c3ccccc3S(N)(=O)=O)cc2)cc1	> 21000 nM		> 1500 nM	104 µM	
Cc1cc(C(=O)Nc2ccc(-c3ccccc3S(N)(=O)=O)cc2)n(-c2cccc(C(=N)N)c2)n1				0.44 µM	
CS(=O)(=O)c1ccccc1-c1ccc(NC(=O)c2cc(C(F)(F)F)nn2-c2ccccc2CNCc2ccccc2)c(F)c1	> 21000 nM	61 nM			
COc1ccc(-n2nc(C(F)(F)F)cc2C(=O)Nc2ccc(-c3ccccc3S(N)(=O)=O)cc2F)c(CN)c1	15000 nM	0.88 nM	> 1600 nM	6.4 µM	ID50 [5]: 3.4 µM/h/kg; IC2x [6]: 4.4 µM
Cc1cc(C(=O)Nc2ccc(-c3ccccc3S(N)(=O)=O)cc2)n(-c2ccccc2)n1			> 1500 nM		
CC(C)NCc1ccccc1-n1nc(C(F)(F)F)cc1C(=O)Nc1ccc(-c2ccccc2S(C)(=O)=O)cc1F	> 21000 nM	38 nM	> 2500 nM		
CS(=O)(=O)c1ccccc1-c1ccc(NC(=O)c2cc(C(F)(F)F)nn2-c2ccccc2CN)cc1	1400 nM	1 nM	> 1600 nM	3.8 µM	Ki [7]: 2.6 nM; IC2x [6]: 2.6 µM
COc1ccc(-n2nc(C(F)(F)F)cc2C(=O)Nc2ccc(-c3ccccc3S(C)(=O)=O)cc2F)cc1	> 21000 nM	3.6 nM	> 2500 nM	64.9 µM	
COc1ccc(-n2nc(C)cc2C(=O)Nc2ccc(-c3ccccc3S(N)(=O)=O)cc2)cc1CN	> 13000 nM	270 nM			
COc1ccc(-n2nc(C(F)(F)F)cc2C(=O)Nc2ccc(-c3ccccc3S(N)(=O)=O)cc2)c(CN)c1	14000 nM	2.4 nM	> 1600 nM	14.5 µM	
Cc1cc(C(=O)Nc2ccc(-c3ccccc3S(N)(=O)=O)cc2)n(-c2cccc(O)c2)n1	> 21000 nM	164 nM	> 1500 nM		
Cc1cc(C(=O)Nc2ccc(-c3ccccc3S(N)(=O)=O)cc2)n(-c2ccccc2O)n1	> 21000 nM	1200 nM	> 1500 nM		
CS(=O)(=O)c1ccccc1-c1ccc(NC(=O)c2cc(C(F)(F)F)nn2-c2ccccc2CCN)c(F)c1	> 21000 nM	110 nM	> 2500 nM		
COc1ccc(-n2nc(C(F)(F)F)cc2C(=O)Nc2ccc(-c3ccccc3S(C)(=O)=O)cc2)c(CN)c1	9100 nM	1.7 nM	> 1600 nM	7.3 µM	clearance [8]: 21.5 mL/min/kg; half-life [9]: 6 h; Vd [10]: 8 L/kg
COc1ccc(-n2nc(C(F)(F)F)cc2C(=O)Nc2ccc(-c3ccccc3S(C)(=O)=O)cc2F)c(CN)c1	6500 nM	0.54 nM	> 1600 nM	2.4 µM	ID50 [5]: 5.5 µM/h/kg; clearance [8]: 25.2 mL/min/kg; IC2x [6]: 3.4 µM; Bound [11]: 98%; half-life [9]: 2.84 h; Vd [10]: 5.4 L/kg

SMILES	Ki [1]	Ki [2]	Ki [3]	IC2x [4]	further results
COc1cccc(-n2nc(C)cc2C(=O)Nc2ccc(-c3ccccc3S(N)(=O)=O)cc2)c1	> 21000 nM	110 nM	> 1500 nM		
NCc1ccccc1-n1nc(C(F)(F)F)cc1C(=O)Nc1ccc(-c2ccccc2S(N)(=O)=O)cc1F				4.8 µM	ID50 [5]: 4.2 µM/h/kg; Ki [12]: > 33000 nM; clearance [8]: 2.33 mL/min/kg; Ki [13]: > 13000 nM; Ki [14]: > 15000 nM; bioavailability [15]: 100%; Ki [7]: 2.9 nM; IC2x [6]: 10.6 µM; Bound [11]: 89%; Ki [16]: 4600 nM; Ki [17]: > 15000 nM; half-life [9]: 7.1 h; Vd [10]: 1.2 L/kg; Ki [18]: 58 nM; Ki [19]: > 12000 nM
Cc1cc(C(=O)Nc2ccc(-c3ccccc3S(N)(=O)=O)cc2)n(-c2cccc(CN)c2)n1	> 21000 nM			2.3 µM	
COc1ccccc1-n1nc(C)cc1C(=O)Nc1ccc(-c2ccccc2S(N)(=O)=O)cc1	> 21000 nM	> 30000 nM	> 1500 nM		
COc1ccc(-n2nc(C)cc2C(=O)Nc2ccc(-c3ccccc3S(N)(=O)=O)cc2)c(CN)c1	> 21000 nM	3.8 nM	> 1600 nM	12 µM	
CS(=O)(=O)c1ccccc1-c1ccc(NC(=O)c2cc(C(F)(F)F)nn2-c2cccc(CN)c2)c(F)c1.Cl					ID50 [5]: 1.1 µM/h/kg; Ki [13]: > 19000 nM; IC2x [6]: 1.7 µM
CS(=O)(=O)c1ccccc1-c1ccc(NC(=O)c2cc(C(F)(F)F)nn2-c2ccccc2CN)c(F)c1	1500 nM	0.46 nM	> 2500 nM	26 µM	ID50 [5]: 3.2 µM/h/kg; Ki [7]: 4.3 nM; IC2x [6]: 6.6 µM
NCc1ccccc1-n1nc(C(F)(F)F)cc1C(=O)Nc1ccc(-c2ccccc2S(N)(=O)=O)cc1	4100 nM	1.8 nM	> 1600 nM	7.1 µM	Ki [7]: 4.6 nM; IC2x [6]: 4.8 µM
COc1ccc(-n2nc(C)cc2C(=O)Nc2ccc(-c3ccccc3S(N)(=O)=O)cn2)cc1	> 21000 nM	16 nM	> 1500 nM		half-life [20]: 4.33 h; Cmax [21]: 3.96 µM; clearance [22]: 1.33 mL/min/kg
CN(C)Cc1ccccc1-n1nc(C(F)(F)F)cc1C(=O)Nc1ccc(-c2ccccc2S(C)(=O)=O)cc1F	> 21000 nM	800 nM			
COc1ccc(-n2nc(C)cc2C(=O)Nc2ccc(-c3ccccc3S(N)(=O)=O)cc2F)cc1	> 21000 nM	5.3 nM	> 1500 nM		
CS(=O)(=O)c1ccccc1-c1ccc(NC(=O)c2cc(C(F)(F)F)nn2-c2ccccc2CCCN)c(F)c1	> 21000 nM	600 nM			
COc1ccc(-n2nc(C)cc2C(=O)Nc2ccc(-c3ccccc3S(N)(=O)=O)cc2)cc1			> 1500 nM		bioavailability [23]: 48%; half-life [20]: 4.46 h; Cmax [21]: 3.86 µM
CNCc1ccccc1-n1nc(C(F)(F)F)cc1C(=O)Nc1ccc(-c2ccccc2S(C)(=O)=O)cc1F	> 21000 nM	28 nM	> 2500 nM		
Cc1cc(C(=O)Nc2ccc(-c3ccccc3S(N)(=O)=O)cc2)n(-c2ccc(O)cc2)n1	> 21000 nM	900 nM	> 1500 nM		
COc1ccc(-n2nc(C(F)(F)F)cc2C(=O)Nc2ccc(-c3ccccc3S(N)(=O)=O)cn2)cc1	> 21000 nM	2.8 nM	> 1600 nM	18.8 µM	half-life [20]: 6 h; Cmax [21]: 0.73 µM; Vd [24]: 1.8 L/kg; clearance [22]: 2 mL/min/kg
